Experimental data from different studies.
Compare with care: the assays were run in different laboratories.

| Compound | assay | system | setting | quantity | value |
| --- | --- | --- | --- | --- | --- |
| CC(C)(C)[Si](C)(C)OCCCN(c1ccc(F)cc1)c1c(-c2ccccn2)nc2ccccn12 | metabolic stability | rat, hepatocytes |  | hepatocyte CLint | 42 µL/min/10⁶ cells |
| CS(=O)(=O)CCC#N |  | human, plasma | oral, 1000 mg, single dose, fasted | CL/F | 0.233 mL/min/kg |
| CN(C)C(=O)c1ccc(-c2c(-c3ccccn3)nc3n2CCC3)cc1 | metabolic stability | rat, hepatocytes |  | hepatocyte CLint | < 1 µL/min/10⁶ cells |
| CC(C)CN(C[C@@H](O)[C@H](Cc1ccccc1)NC(=O)O[C@H]1CO[C@H]2OCC[C@H]21)S(=O)(=O)c1ccc(N)cc1 | shake flask | PBS | pH 3 | logD | 2.98 |
| COc1cc(C(=O)NC2CCN(C)CC2)c(F)cc1Nc1ncc(C(F)(F)F)c(Oc2cccc3c2C(=O)N(C)C3)n1 |  | human, plasma | oral, 10 mg, multiple doses, once daily, patients | CL/F | 347 mL/min |
| CC1=C(C(=O)OCc2ccccc2)C(=O)/C(=C\c2cc(C)n(-c3ccccc3C(F)(F)F)c2C)N1 | HPLC |  | pH 7.4 | chromatographic logD | 4 |
| Fc1ccc(Nc2c(-c3ccccn3)nc3ccccn23)nc1 | metabolic stability | rat, hepatocytes |  | hepatocyte CLint | 18 µL/min/10⁶ cells |
| C[C@@H](C(=O)NC1Cc2ccccc2C1)c1ccccc1 | metabolic stability | rat, liver microsomes | 1 µM | microsomal CLint | > 200 µL/min/mg |
| c1ccc(C2CCN(c3nc(-c4ccn[nH]4)nc4ccccc34)C2)nc1 (centres unmarked) | metabolic stability | human, liver microsomes |  | microsomal CLint | 46 µL/min/mg |
| CCOC(=O)C1=C(C)N/C(=C/c2ccn(-c3ccc(C(F)(F)F)cc3)c2)C1=O | HPLC |  | pH 7.4 | chromatographic logD | 3.4 |
| COc1ccccc1-c1nc(N2CCC(c3ccccn3)C2)c2ccccc2n1 (centres unmarked) | metabolic stability | human, liver microsomes |  | microsomal CLint | 69 µL/min/mg |
| CC(C)CCN(c1ccc(F)cc1)c1c(-c2ccccn2)nc2ccccn12 | metabolic stability | rat, hepatocytes |  | hepatocyte CLint | > 300 µL/min/10⁶ cells |
| CCNCCCNC/C=C\CNCCCNCC |  | human, plasma | intravenous, 200 mg, patients, infusion | clearance | 3140 mL/min |
| COc1cc(OC)cc(-c2c(-c3ccccn3)nc3n2CCC3)c1 | metabolic stability | rat, hepatocytes |  | hepatocyte CLint | > 300 µL/min/10⁶ cells |
| Fc1cccc(Nc2nc(-c3ccccn3)nc3ccccc23)c1 | metabolic stability | human, liver microsomes |  | microsomal CLint | 81 µL/min/mg |
| c1cnc2ccc(Nc3nc(NC4CC4)c4nc[nH]c4n3)cc2c1 |  | human, plasma | oral, 200 mg/m², patients | CL/F | 1350 mL/min |
| COc1cccnc1-c1nc2ccccn2c1N(C)c1ccc(F)cc1 | metabolic stability | rat, hepatocytes |  | hepatocyte CLint | > 300 µL/min/10⁶ cells |
| O=C1C2N=CN3C(NCc4c(F)ccc5c4CCO5)=NC=C(c4cnc(C(F)(F)F)cc4CN1CC(F)F)C23 (centres unmarked) | metabolic stability | rat, liver microsomes | 100 µM, 30 min | scaled CLint | 20 mL/min/kg |
| NC(=O)C1CCN(c2nc(-c3ccccn3)nc3ccccc23)C1 (centres unmarked) | metabolic stability | human, liver microsomes |  | microsomal CLint | 37 µL/min/mg |
| CCCN(c1ccc(F)cc1)c1c(-c2ccccn2)nc2ccccn12 | metabolic stability | rat, hepatocytes |  | hepatocyte CLint | 110 µL/min/10⁶ cells |
| Cc1c(C(=O)NN2CCCC(O)C2)nc(-c2ccc(Cl)cc2Cl)n1-c1ccc(OS(=O)(=O)CCC(F)(F)F)cc1 (centres unmarked) | shake flask | aqueous buffer | pH 7.4 | logD | 3.8 |
| c1ccc(-c2nc(NCCn3ccnc3)c3ccccc3n2)nc1 | metabolic stability | human, liver microsomes |  | microsomal CLint | 36 µL/min/mg |
| C[C@@H](C(=O)N1Cc2c(-c3ccc(C(=O)N4CCCc5ccccc54)cc3)cnn2C[C@@H]1C)c1ccccc1 | HPLC |  | pH 7.4 | chromatographic logD | 4.8 |
| c1ccc(-c2nc(NCCn3cnc4ccccc43)c3ccccc3n2)nc1 | metabolic stability | human, liver microsomes |  | microsomal CLint | 150 µL/min/mg |
| OC[C@H]1O[C@@H](c2ccc(Cl)c(Cc3ccc(O[C@H]4CCOC4)cc3)c2)[C@H](O)[C@@H](O)[C@@H]1O |  | human, urine | oral, 2.5 mg, single dose | renal clearance | 29.1 mL/min |
| c1ccc(-c2nc(NCc3ccco3)c3ccccc3n2)nc1 | metabolic stability | human, liver microsomes |  | microsomal CLint | 71 µL/min/mg |
| Cc1ccc(C(=O)N(CCCN)[C@@H](c2oc3cc(Cl)ccc3c(=O)c2Cc2ccccc2)C(C)C)cc1 |  | human, plasma | intravenous, 5 mg/m², single dose, patients, infusion | clearance | 20.5 mL/min |
| Clc1cccc(-c2c(-c3ccccn3)nc3n2CCC3)c1 | metabolic stability | rat, hepatocytes |  | hepatocyte CLint | 51 µL/min/10⁶ cells |
| N#CC1CCCN(c2nc(-c3ccccn3)nc3ccccc23)C1 (centres unmarked) | metabolic stability | human, liver microsomes |  | microsomal CLint | 48 µL/min/mg |
